Measured values taken from paper PMC4355479 (Molecular cell, 2015).

Tests used:
[1] = tested on: MZM-REP protein of Mib1 with deletion of residues 315-330; assay: ITC with crystallization construct MZM-REP; type: binding; conditions: Table S1
In short: (§1)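 MZM-REP protein is expressed as an N-terminal His6-SUMO fusion and loaded in the ITC cell at 42 μM, 25 C, stirred at 1000 RPM. Jag1 tail polypeptide is the titrant. Binding parameters come from a one-site binding model fit.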

[2] = tested on: Mib1 with deletion of either the MZM or REP region; assay: Co-immunoprecipitation with Mib1 lacking MZM or REP region; type: cell-based; conditions: HEK293T cells, Figure S1A
[3] = tested on: mutated Mib1 (ΔRNG); assay: Co-immunoprecipitation with Mib1 mutated at MZM and/or REP interface; type: cell-based; conditions: HEK293T cells, Figure 5D
In short: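 Myc-tagged Mib1 (ΔRNG) and V5-tagged Jag1 co-transfected into sub-confluent HEK293T cells by lipofection. After 48 hr, cells lysed on ice in 0.5% Fos-Choline 12, 50 mM HEPES pH 7.4, 150 mM NaCl, DTT, ZnCl2, CaCl2 and protease inhibitors. Cleared lysate incubated with anti-V5 agarose for 1 hr at 4 C. Beads washed 3x, then analysed by anti-Myc and anti-V5 Western blot.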

[4] = tested on: Mib1 with Asp to Asn mutations in one or both Mib repeat(s); assay: Co-immunoprecipitation with Mib1 Asp to Asn mutants in one or both Mib repeat; type: cell-based; conditions: HEK293T cells, Figure S3D
[5] = tested on: MZM-REP, REP mutant; assay: ITC with REP mutant of MZM-REP; type: binding; conditions: 25 C; 42 μM; HEPES pH 7.4, 500 mM NaCl; REP side mutated; Figure 5C
In short: as §1

| effect of Mib1 Δ315-330 deletion on binding to Jag1 [1] | Substance | co-immunoprecipitation with Mib1 lacking MZM or REP region [2] | co-immunoprecipitation with Mib1, both interfaces mutated ([3]; both interfaces in combination) | co-immunoprecipitation with Mib1, MZM interface mutated ([3]; mutation targeting MZM:N-box interface alone) | co-immunoprecipitation with Mib1, REP interface mutated ([3]; mutation targeting REP:C-box interface alone) | contribution of Mib repeats to C-box binding, co-immunoprecipitation [4] | binding to REP mutant by ITC [5] |
| --- | --- | --- | --- | --- | --- | --- | --- |
| does not deleteriously affect binding | Jag1: Jag1 construct, V5-tagged in co-immunoprecipitation | eliminates co-immunoprecipitation (co-IP) | prevent co-immunoprecipitation | prevent co-immunoprecipitation | prevent co-immunoprecipitation | first Mib repeat exerts a dominant role in C-box binding | – |
| – | full-length tail: Jag1 intracellular tail; HA-tagged in ubiquitin transfer; as DLL4 chimera in reporter assay | – | – | – | – | – | attenuates binding |
